T cruzi repl: inhibitors of intracellular T. cruzi growth, primary screen, luminescence, NIH3T3 host cells. inhibition, % (no concentration beside the values). T. cruzi beta-gal in NIH3T3, 90 h. 1.4% of 300,000 active;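 active = mean inhibition across valid replicates above about 55%, limit read from the data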;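 also: signal also drops with host cell toxicity which is not excluded here; 0% = plate median of DMSO wells and 100% = zero luminescence signal; higher percent means less beta-gal luminescence so fewer parasites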
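System: NIH/3T3 fibroblasts plus reporter T. cruzi. Medium: DMEM plus 2% FBS. Probe or stimulus: 5000 reporter trypomastigotes per well. Compound: single 50 nL compound addition per well in DMSO. Incubation: co-culture of at least 90 h after 3 h attachment. Detection: GalScreen β-gal luminescence, detergent lysis, 60 min. Evaluation: parasite load inhibition, %.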
Lmaj promast: Leishmania major promastigote growth inhibition, primary screen; Leishmania major promastigotes, resazurin fluorescence viability; inhibition, % at 10 µM; 9% of 200,000 active; AID 1063, 2008; in the data active = inhibition above about 50%;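 also: promastigotes grown with compound for 44 hours at 28 °C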
MPTP inh: mitochondrial permeability transition pore inhibitors, primary screen, biochemical, isolated mouse mitochondria, absorbance. 1.4% of 360,000 active. inhibition, % at 10 µM. Ca2+ swelling absorbance, 30 min;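 active = inhibition of 50% or more, scaled per plate between neutral and stimulator controls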;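 also: 0% = DMSO wells given calcium and 100% = 1 mM EGTA wells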
DTT redox prof: compounds producing H2O2 with reducing agent – biochemical, NIH compound library profiling, artefact control for MLSCN library redox annotation, primary screen. activation, % at 10 µM. 0.03% of 200,000 active. DTT-dependent redox cycling H2O2, phenol red/HRP absorbance; 100% = 100 µM peroxide control, 0% = buffer. AID 878, 2007;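 active = activation of at least 50% relative to the plate's high and low controls in the primary single-dose screen; inactive = activation below 50%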;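 also: compound incubated with DTT at 0.8 mM final as the reducing agent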
Hep lipid drop: inhibitors of hepatocyte lipid droplet formation, primary screen, imaging, high-throughput imaging, BODIPY stain | AML12 mouse hepatocytes, oleate lipid droplets | inhibition, % at 6.5 µM | 0.4% of 240,000 active;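 active = lipid droplet intensity inhibited by at least 50%, with more than 500 cells counted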
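System: AML12 hepatocytes (mouse). Probe or stimulus: oleic acid at 100 µM to induce lipid droplet formation. Times: overnight treatment with compound plus oleate. Detection: Image-based BODIPY and DAPI two-channel analysis. Evaluation: percent inhibition of filter-corrected integrated lipid droplet intensity per well.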
Lipid drop inh: hepatocyte lipid droplet accumulation inhibitors, confirmation, imaging, AML12 mouse hepatocytes, single concentration, high-content; shares compounds with Hep lipid drop; BODIPY lipid droplet imaging; droplets induced with 100 µM oleic acid; inhibition, % at 5.2 µM; 65% of 870 active; AID 463183, 2010;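 active = inhibition of lipid droplet metric at least 50%, with more than 300 cells in each of four replicates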;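 also: plate controls were DMSO with oleic acid for no effect and 5 µM Triacsin-C for full effect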
AML12 tox img: AML12 hepatocyte cytotoxicity, counter-screen for hepatic lipid droplet formation project, imaging, DAPI nuclear morphology imaging | shares compounds with Hep lipid drop | AID 463200, 2010 | z-score at 5 µM | AML12 mouse hepatocytes; hits give high values; cells fed 100 µM oleate overnight | 3% of 870 active; in the data active = z-score above about 6.3;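 also: compound exposure lasted overnight at 37 °C before fixation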
AML12 tox conf: AML12 hepatocyte cytotoxicity, confirmation, cytotoxicity control for hepatic lipid droplet formation project, cell-based, single concentration. 530 tested, under 10 active. shares compounds with Hep lipid drop. cytotoxicity, % at 50 µM. AML12 mouse hepatocyte viability, ATP luminescence; cells loaded with 100 µM oleic acid. AID 463219, 2010;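 active = cytotoxicity above 50% in each of four replicates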;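 also: compound exposure lasted overnight at 37 °C before the ATP read; 0% = DMSO-treated cells and 100% = wells with no cells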
The depositor's hits bear a star; / = no result given. The full list was thinned out, with hits kept by preference.

SMILES | T cruzi repl | Lmaj promast | MPTP inh | DTT redox prof | Hep lipid drop | Lipid drop inh | AML12 tox img | AML12 tox conf
Cc1cccc(NC(=O)CN(C)C(C)C(=O)Nc2ccc(S(=O)(=O)N3CCCC3)cc2)c1C (stereo unspecified) | / | / | -1.2 | / | / | / | / | /
O=[N+]([O-])c1cc(Cl)ccc1N1CCN(c2cccc(C(F)(F)F)c2)CC1 | 37.7 | -3.9 | 10.9 | 1.8 | 64.2* | 94.3* | 0.537 | -0.5
COc1ccc(-c2cc3c(=O)n(CC(=O)NCCCc4ccccc4)ncn3n2)cc1 | -2.0 | / | -1.4 | / | 9.8 | / | / | /
CCOC(=O)c1cnc(SC)nc1Oc1cccc(NS(=O)(=O)c2ccc(F)cc2)c1 | 42.6 | 19.3 | 1.6 | -2.6 | / | / | / | /
Cc1c(C(=O)O)sc2nc3n(c(=O)c12)CCC(C)CC3 (stereo unspecified) | 15.2 | -3.3 | 0.6 | 0.5 | 93.4* | 26.6 | -0.372 | /
CCOc1ccccc1NC(=O)CSCC(=O)Nc1ccccc1 | -11.1 | 6.8 | -1.9 | -0.3 | 57.3* | 96.0* | 1.44 | 2.4
COc1ccc(CCNC(=O)CN2C(=O)c3cccc4cccc(c34)C2=O)cc1OC | 3.6 | -3.1 | 1.5 | 0.3 | 55.5* | 92.3* | -0.0143 | 4.0
C=CCn1c(CCc2cc(C(C)(C)C)c(O)c(C(C)(C)C)c2)n[nH]c1=S | 30.7 | 20.1 | -0.1 | -0.4 | 22.9 | / | / | /
Oc1c(N=Nc2ccc(F)cc2)ccc2ccccc12 | 8.9 | / | 7.2 | / | 71.1* | 96.1* | 1.03 | 64.2*
CC1CCCN(C(=O)c2ccc3c(c2NCCO)C(=O)c2ccccc2C3=O)C1 (stereo unspecified) | 18.3 | 91.3* | 4.1 | 0.2 | 53.9* | 104.9* | -0.187 | 32.6
CCOc1ccc(CCNC(=O)CN2C(=O)NC3(CCCCC3)C2=O)cc1OCC | 0.5 | / | -2.1 | / | / | / | / | /
Cc1ccc(N=Nc2ccc3ccccc3c2O)cc1 | -10.4 | / | 10.6 | / | 82.1* | 52.6 | 0.114 | /
CCOC(=O)[C@]12CCC=C1N(Cc1ccc(Cl)cc1Cl)C(=O)[C@H](CC(=O)N1CCC(c3ccccc3)CC1)C2 | / | / | -0.9 | / | / | / | / | /
Cc1csc2c(N3CCCCC3)ncnc12 | -10.0 | / | 0.6 | / | -0.1 | / | / | /
CCOc1ccc(CCNC(=O)COC(=O)c2c(C)nn(-c3ccccc3)c2C)cc1OCC | 21.2 | / | -1.1 | / | 86.5* | 110.0* | -0.393 | 15.4
Cc1ccc(-c2c(C(=O)NC(C)C)oc(=O)c3ccccc23)cc1 | 3.2 | -4.6 | 1.5 | 0.0 | 53.4* | 7.2 | -0.00949 | /
O=C(NCc1ccco1)c1ccc(Cn2c(=O)c3ccccc3n(Cc3ccc(Cl)cc3)c2=O)cc1 | 40.8 | 41.8 | 2.2 | -2.8 | 55.9* | 47.9 | -0.475 | /
O=C(/C=C/c1cccc(Cl)c1)NCc1cccs1 | -11.9 | -0.8 | 7.9 | 2.5 | / | / | / | /
CCOc1ccccc1N=Nc1c(C)[nH]n(-c2ccccc2)c1=O | 17.0 | / | 1.5 | / | 75.9* | 12.8 | 0.31 | /
CN(C(=O)c1cccc(NC(=O)Cc2ccc(NC(=O)C3CCCN(C(=O)C4CCC4)C3)cc2)c1)C1CCCCC1 (stereo unspecified) | / | / | 0.4 | / | / | / | / | /
CCOC(=O)c1ccc(NC(=O)CCOc2ccc(C)cc2)cc1 | 5.8 | -3.0 | 8.6 | 0.6 | 65.6* | 89.7* | -0.812 | 6.1
O=C(Oc1cccc(/C=N/Nc2nc(Nc3ccccc3)nc(N3CCOCC3)n2)c1)c1ccco1 | 40.3 | 64.5* | -1.2 | 0.2 | 119.9* | 42.4 | 13.3* | /
COc1ccc(NC(=O)CCCN2C(=O)C(c3ccccc3)Oc3cccnc32)c(OC)c1 (stereo unspecified) | 3.2 | / | -0.7 | / | -0.3 | / | / | /

Source: PubChem BioAssay
